How the values were obtained:
E. coli K12 [1] = assay: Zeta potential of treated bacteria by DLS; assay type: cell-based, Escherichia coli; conditions: E. coli K12, PAs at 10X MIC
A. baumannii [2] = assay: Membrane permeability, PI uptake; assay type: cell-based, Acinetobacter baumannii; conditions: 1 and 2X MIC, 2 hours
Outline: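 Bacteria washed and resuspended at 0.3 McFarland in 5 mM HEPES/20 mM glucose, pH 7.4, with propidium iodide at 7.5 μg/mL final. Test compound was given to MRSA JE2 at 0.5, 1 and 2X MIC and to A. baumannii at 1 and 2X MIC. Controls were untreated cells, polymyxin B and daptomycin. Incubated 2 h at 37°C; fluorescence read at ex 535 nm/em 615 nm.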

A. baumannii [3] = assay: Membrane depolarization, DiSC 3; assay type: cell-based, Acinetobacter baumannii; conditions: 1 and 2X MIC, 2 hours
Outline: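 Cells suspended at 0.5 McFarland in 5 mM HEPES/20 mM glucose, pH 7.4, with DiSC3(5) at 1 μM final. Test compound at 1 and 2X MIC; controls were untreated cells, polymyxin B and daptomycin. Incubated 2 h at 37°C. Fluorescence read at ex 622 nm/em 670 nm; dye release into medium raises signal.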

E. coli K12 [4] = assay: Inner membrane permeabilization assay; assay type: cell-based, Escherichia coli; conditions: E. coli K12, 0.5, 1 and 2X MIC, monitored for 180 mins, absorbance 415 nm, 37 °C, triplicate
Outline: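 Assay for β-galactosidase release into the medium using ONPG as substrate, adapted from a published method. Test compound was dissolved in PBS at 1 mg/mL, annealed at 80 °C for 30 min, aged overnight, then diluted in PBS or media. Controls were polymyxin B (positive) and bacteria with ONPG and PBS (negative). o-Nitrophenol absorbance at 415 nm was read at intervals at 37 °C.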

MRSA JE2 = assay: Zeta potential of treated bacteria by DLS; assay type: cell-based, Staphylococcus aureus; conditions: 1 hour treatment
Outline: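 Bacteria were cultured 18–20 h, resuspended in PBS and adjusted to 5 X 10^7 CFU/mL. They were treated 1 h with test compound at 10X MIC; test compound was pre-annealed in PBS and aged overnight. Controls were untreated cells, polymyxin B and daptomycin. Zeta potential was then measured by DLS at 25 °C.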

| Substance | change of bacterial zeta potential (E. coli K12 [1]) | PI intensity (membrane permeability) (A. baumannii [2]) | order of activity, DiSC 3(5) (A. baumannii [3]) | order of membrane permeability (ONPG) (E. coli K12 [4]) | change of bacterial zeta potential (MRSA JE2) |
| --- | --- | --- | --- | --- | --- |
| Polymyxin B [PMB] | does not show a notable change | significant increase in PI intensity | PA 26 > PMB > PA 9 | PMB > PA 26 > PA 3 > PA 9 | – |
| daptomycin | – | – | – | – | induces (slightly) the zeta potential to be more negative |

— PMC10939825 (Chemistry (Weinheim an der Bergstrasse, Germany), 2024)
